In one experiment the test system is UO-31. Nature of the experiment: Antitumor activity against human UO31 cells. In kind it is functional. Put shortly: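 NCI 60-cell-line screen. Parameters were GI50 (50% net growth inhibition), TGI and LC50, each reported as –log molar concentration. Where an effect was not reached within the tested range, the highest tested concentration was used in the calculation.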

Experiment [1] has as its system Jurkat. Nature of the experiment: Cell cycle arrest in human Jurkat cells assessed as accumulation at S phase at 250 nM after 24 hrs by flow cytometry. The class given is functional. Put shortly:
(§1)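 Exponentially growing Jurkat cells (5 × 105) were exposed to compound for 24 h. Cells were then fixed in ice-cold 70% ethanol, lysed with RNase A-containing buffer and stained with propidium iodide. DNA-content histograms from flow cytometry gave G1, S and G2/M fractions.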
For orientation: A flow cytometer gives signals particle by particle.

For experiment [2], the system named is Jurkat. In words: Cell cycle arrest in human Jurkat cells at mitosis at 0.5 uM after 24 hrs. The class given is functional. Put shortly:
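Exponentially growing Jurkat cells were exposed for 24 h, then pelleted at 400g for 5 min. Hypotonic KCl (75 mM, 4 °C) was applied for 20 min, followed by methanol–acetic acid (3:1) fixation and Giemsa staining. 400 cells per treatment were scored microscopically; mitotic index is the fraction with mitotic figures. Three independent experiments, mean ± SEM.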

For experiment [3], the system named is Jurkat. Nature of the experiment: Induction of apoptosis in human Jurkat cells assessed as activation of caspase 9 after 24 hrs by flow cytometry. In kind it is functional, cell-based. Put shortly: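 Jurkat cells were exposed (500 nM) for 24 h, then harvested and incubated in HBSS with cell-permeable FITC-DEVD-fmk (caspase-3) or FITC-[…]-fmk (caspase-9) for 1 h at 37 °C. After washing, cells were read by flow cytometry on FL-1. Results are fold increase over control.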

Experiment [4] relates to A549. In words: Disruption of tubulin network in human A549 cells assessed as disaggregation of microtubules at 5 uM […]. In kind it is functional, cell-based.
Experiment [5] has as its system Jurkat. In words: Effect on mitochondrial membrane potential depolarization in human Jurkat cells after 24 hrs by flow cytometry. The class given is functional, cell-based. The gist of the method:
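Jurkat cells after 24 h exposure were loaded with JC-1 (1 µM in HBSS) for 10 min at 37 °C, washed and analyzed by flow cytometry. The percentage of cells with low mitochondrial potential was recorded.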

The test system of experiment [6] is Jurkat. In words: Cell cycle arrest in human Jurkat cells assessed as accumulation at G2/M phase at 32 nM after 24 hrs by flow cytometry. The class given is functional. Put shortly:
as §1

For experiment [7], the system named is A549. Nature of the experiment: Disruption of tubulin network in human A549 cells assessed as disaggregation of microtubules at 2.5 uM […]. The class given is functional, cell-based.
The subject of experiment [8] is LoVo. Nature of the experiment: Growth inhibition of human doxorubicin-resistant LoVo cells after 72 hrs by MTT assay. In kind it is functional. The gist of the method:
(§2)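 Growth inhibition by MTT after 72 h incubation. Resistant sublines: LoVoDoxo and MCF-7 MDR were kept in 0.1 µg/mL doxorubicin; CEMVbl-100 was selected against vinblastine. GI50 given as mean ± SEM of three independent experiments. Resistance index is resistant-line GI50 over parental GI50.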
On the technique in general: Tetrazolium dyes change colour on reduction, which living cells bring about.

A further experiment deals with K562. In words: Antitumor activity against human K562 cells. In kind it is functional. The gist of the method:
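Run by the NCI in its in vitro disease-oriented screen of about 60 human tumour cell lines. For each line it reports pGI50 (50% net growth inhibition), pTGI (total growth inhibition) and pLC50 (50% net cell death), each as –log molar concentration. Where an effect was not reached within the tested range, the highest tested concentration was used.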

The test system of experiment [9] is Jurkat. In words: Cell cycle arrest in human Jurkat cells assessed as accumulation at G1 phase at 32 nM after 24 hrs by flow cytometry. In kind it is functional. The gist of the method: as §1
The subject of experiment [10] is Jurkat. Nature of the experiment: Cell cycle arrest in human Jurkat cells assessed as accumulation at G2/M phase at 62.5 nM after 24 hrs by flow cytometry. In kind it is functional. The gist of the method:
as §1

The test system of experiment [11] is Jurkat. In words: Cell cycle arrest in human Jurkat cells assessed as accumulation at G1 phase at 62.5 nM after 24 hrs by flow cytometry. In kind it is functional. The gist of the method:
as §1

Experiment [12] deals with Jurkat. Nature of the experiment: Cell cycle arrest in human Jurkat cells assessed as accumulation at G2/M phase at 250 nM after 24 hrs by flow cytometry. In kind it is functional. The gist of the method: as §1
The subject of experiment [13] is LoVo. In words: Growth inhibition of human LoVo cells after 72 hrs by MTT assay. The class given is functional. The gist of the method:
as §2

Experiment [14] deals with Jurkat. Nature of the experiment: Cell cycle arrest in human Jurkat cells assessed as accumulation at S phase at 500 nM after 24 hrs by flow cytometry. In kind it is functional. Put shortly: as §1
For experiment [15], the system named is Jurkat. Nature of the experiment: Effect on mitochondrial dysfunction in human Jurkat cells assessed as decrease in 10-N-nonyl-acridine-orange fluorescence intensity after 24 hrs by flow cytometry. In kind it is functional, cell-based. The gist of the method:
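Jurkat cells after 24 h exposure were resuspended in HBSS with hydroethidine (2.5 µM, ROS) or NAO (100 nM, cardiolipin oxidation) for 30 min at 37 °C. Flow cytometry used 488 nm excitation, with emission at 585 nm (HE) or 530 nm (NAO). Mean ± SEM of three experiments.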

Experiment [16] concerns Jurkat. Nature of the experiment: Cell cycle arrest in human Jurkat cells assessed as accumulation at G2/M phase at 500 nM after 24 hrs by flow cytometry. The class given is functional. The gist of the method: as §1
Experiment [17] has as its system LoVo. In words: Resistance index, Ratio of GI50 for human doxorubicin-resistant LoVo cells to GI50 for human LoVo cells. The class given is functional. The gist of the method:
as §2

Experiment [18] addresses DNA topoisomerase 1 (Homo sapiens) (UniProt P11387). Nature of the experiment: Inhibition of human topoisomerase 1-mediated relaxation of supercoiled pBR322 DNA at 20 uM by agarose gel electrophoresis. Put shortly:
(§3)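 Supercoiled pBR322 was incubated with 5 units of human topoisomerase I for 30 min at 37 °C in 50 mM Tris-HCl pH 7.8, 50 mM KCl, 10 mM MgCl2, 1 mM DTT, 1 mM EDTA, with drug 0.5–200 µM. Reactions were stopped with SDS and proteinase K, run on 1% agarose at 20 V overnight, stained with ethidium bromide, and bands quantified. Ethidium-containing gels were also run.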

The test system of experiment [19] is Jurkat. Nature of the experiment: Cell cycle arrest in human Jurkat cells assessed as accumulation at G1 phase at 125 nM after 24 hrs by flow cytometry. In kind it is functional. The gist of the method:
as §1

For another experiment, the system named is Salmonidae. Nature of the experiment: Binding affinity to salmon testes DNA by spectrophotometric titration method. Put shortly:
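Absorption titration of salmon testes DNA into a constant drug concentration at varying [drug]/[DNA] ratios. ETN buffer (10 mM Tris, 1 mM EDTA, 10 mM NaCl), pH 7.0, 25 °C. Scatchard isotherms were fitted to the McGhee–von Hippel model for intrinsic binding constant and site size.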

The target of experiment [20] is DNA topoisomerase 1 (Homo sapiens) (UniProt P11387). In words: Inhibition of human topoisomerase 1-mediated relaxation of supercoiled pBR322 DNA at 200 uM by agarose gel electrophoresis. The gist of the method:
as §3

A short description of experiment [21]: Antitumor activity against human HL60(TB) cells. The class given is functional, HL-60(TB). The gist of the method:
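Tested by the NCI in its in vitro disease-oriented human tumor cell line screen. Each cell line gave pGI50 (−log molar concentration for 50% net growth inhibition), pTGI (−log molar concentration for total growth inhibition) and pLC50 (−log molar concentration for 50% net cell death).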

Setting [22] is: read-out: Log LC50 (the source's name) (converted).

Active and inactive are the calls of the source. The rule behind the calls is not given here.

One may read the GI50 as the concentration that inhibits growth by half. Low values mean more potent growth inhibition, high ones less potent growth inhibition.

DNA topoisomerase 1 (Homo sapiens), sequence (P11387 whole entry): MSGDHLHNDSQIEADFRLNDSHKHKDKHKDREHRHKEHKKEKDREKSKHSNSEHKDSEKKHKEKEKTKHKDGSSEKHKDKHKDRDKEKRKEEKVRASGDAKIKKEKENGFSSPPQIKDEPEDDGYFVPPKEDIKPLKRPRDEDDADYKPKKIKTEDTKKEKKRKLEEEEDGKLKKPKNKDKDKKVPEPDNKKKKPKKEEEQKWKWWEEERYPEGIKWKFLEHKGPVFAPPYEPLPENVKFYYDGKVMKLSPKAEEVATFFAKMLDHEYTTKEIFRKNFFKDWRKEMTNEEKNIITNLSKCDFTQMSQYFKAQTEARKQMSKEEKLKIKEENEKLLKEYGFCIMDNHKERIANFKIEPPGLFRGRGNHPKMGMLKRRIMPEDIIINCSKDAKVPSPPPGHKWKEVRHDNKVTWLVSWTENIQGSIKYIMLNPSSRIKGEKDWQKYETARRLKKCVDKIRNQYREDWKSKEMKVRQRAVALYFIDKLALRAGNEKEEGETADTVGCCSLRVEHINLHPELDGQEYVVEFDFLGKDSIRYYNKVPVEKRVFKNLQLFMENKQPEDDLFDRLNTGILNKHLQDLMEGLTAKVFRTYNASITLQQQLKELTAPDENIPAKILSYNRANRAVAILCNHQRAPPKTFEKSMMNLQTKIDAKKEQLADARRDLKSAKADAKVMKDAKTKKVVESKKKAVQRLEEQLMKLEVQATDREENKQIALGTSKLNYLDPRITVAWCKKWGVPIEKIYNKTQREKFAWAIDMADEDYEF

`O=c1[nH]c2ccccc2n2cc3ccccc3c12` had a GI50 in the experiment on UO-31 of 12.6 µM. Moreover, the CC50 in the experiment with UO-31 (setting [22]) is 56.2 µM. In addition, in the experiment on UO-31 (read-out: pTGI (converted)), the TGI is 26.9 µM.

Consider `COc1ccc2c(c1)[nH]c(=O)c1c3ccccc3cn21`, for which the Activity is 44.2% in the experiment with Jurkat [1]; 50% in the experiment on Jurkat [2]; “Dose-dependent effect” in the experiment on Jurkat [5]; 28.8% in the experiment on Jurkat [6]; 27.1% with Jurkat [9]; 43.1% in the experiment on Jurkat [10]. The Activity with Jurkat [11] is listed as 3.4%; in the experiment on Jurkat [12] it was 55.2%; with Jurkat [14] it was 49.1%; in the experiment on Jurkat [16] it was 50.9%; in the experiment on Jurkat [19], 2.2%. The result (in the experiment with Jurkat [3]; in the experiment with A549 [4]; in the experiment with A549 [7]; with Jurkat [15]; in [18]; in experiment [20]) was Active. Further, the GI50 in the experiment on LoVo [8] is 130 nM; with K562, 8.91 nM; in the experiment with LoVo [13], 130 nM; in experiment [21] (HL-60), 11.5 nM. For the same molecule, the CC50 was 5.13 µM with K562 (setting [22]) and 3.55 µM in experiment [21] (HL-60, read-out: Log LC50 (the source's name) (converted)). Besides, the TGI in the experiment on K562 (read-out: pTGI (converted)) is 1020 nM; in [21] (HL-60, read-out: pTGI (converted)), 60.3 nM. For the same molecule, in the experiment with LoVo [17], the RatioGI50 is on record as 1. The K with Salmonidae was 2.7 10^5/M.

The values are drawn from ChEMBL document CHEMBL1144782, “Isoindolo[2,1-a]quinoxaline derivatives, novel potent antitumor agents with dual inhibition of tubulin polymerization and topoisomerase I” (2008).
